# Experimental data reported in ChEMBL document CHEMBL5247578, “Effective synthesis of benzimidazoles-imidazo[1,2-a]pyrazine conjugates: A comparative study of mono-and bis-benzimidazoles for antitumor activity” (Eur J Med Chem, 2019).
# Key:
# Format in all cases: functional
# RXF 393 = test: Antiproliferative activity against human RXF 393 cells assessed as cell growth at 0.00000001 M incubated for 48 hrs by SRB assay relative to control; conditions: dose 10 nM, read-out: Activity
# NCI/ADR-RES = test: Antiproliferative activity against human NCI/ADR-RES cells assessed as cell growth at 0.00000001 M incubated for 48 hrs by SRB assay relative to control; conditions: dose 10 nM, read-out: Activity
# OVCAR-4 [1] = test: Antiproliferative activity against human OVCAR-4 cells assessed as cell growth at 0.00000001 M incubated for 48 hrs by SRB assay relative to control; conditions: dose 10 nM, read-out: Activity
# CCRF-CEM = test: Antiproliferative activity against human CCRF-CEM cells assessed as cell growth at 0.00000001 M incubated for 48 hrs by SRB assay relative to control; conditions: dose 10 nM, read-out: Activity
# How it was run: (§1)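 NCI-60 five-dose screen over 10^-4–10^-8 M (10-fold dilutions). Cells grown in RPMI 1640 with 5% FBS and 2 mM L-glutamine, seeded at 5,000–40,000 cells/well and preincubated 24 h. Drug from DMSO stock, 48 h at 37 °C, 5% CO2. Adherent cells TCA-fixed and stained with 0.4% SRB; A515 read. Percent growth = (Ti−Tz)/(C−Tz)×100, or (Ti−Tz)/Tz×100 when Ti<Tz.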
# COLO 205 = test: Antiproliferative activity against human COLO 205 cells assessed as cell growth at 0.00000001 M incubated for 48 hrs by SRB assay relative to control; conditions: dose 10 nM, read-out: Activity; how it was run: as §1
# LOX IMVI [2] = test: Antiproliferative activity against human LOX IMVI cells assessed as cell growth at 0.00000001 M incubated for 48 hrs by SRB assay relative to control; conditions: dose 10 nM, read-out: Activity
# HT-29 [3] = test: Antiproliferative activity against human HT-29 cells assessed as cell growth inhibition by measuring lethal concentration incubated for 48 hrs by sulforhodamine B assay; conditions: read-out: LC50 (the source's name)
# NCI-H23 = test: Antiproliferative activity against human NCI-H23 cells assessed as cell growth inhibition by measuring lethal concentration incubated for 48 hrs by sulforhodamine B assay; conditions: read-out: LC50 (the source's name)
# EKVX = test: Antiproliferative activity against human EKVX cells assessed as cell growth inhibition by measuring lethal concentration incubated for 48 hrs by sulforhodamine B assay; conditions: read-out: LC50 (the source's name)
# DU-145 [4] = test: Growth inhibition against human DU-145 cells assessed as total growth inhibitory concentration incubated for 48 hrs by sulforhodamine B assay
# UACC-257 = test: Growth inhibition against human UACC-257 cells assessed as total growth inhibitory concentration incubated for 48 hrs by sulforhodamine B assay
# NCI-H522 = test: Growth inhibition against human NCI-H522 cells assessed as total growth inhibitory concentration incubated for 48 hrs by sulforhodamine B assay
# MDA-MB-468 = test: Growth inhibition against human MDA-MB-468 cells incubated for 48 hrs by sulforhodamine B assay
# BT-549 = test: Growth inhibition against human BT-549 cells incubated for 48 hrs by sulforhodamine B assay
# A498 = test: Growth inhibition against human A498 cells incubated for 48 hrs by sulforhodamine B assay
# KM12 = test: Antiproliferative activity against human KM12 cells assessed as cell growth at 0.0000001 M incubated for 48 hrs by SRB assay relative to control; conditions: dose 100 nM, read-out: Activity
# Malme-3M = test: Antiproliferative activity against human Malme-3M cells assessed as cell growth at 0.0000001 M incubated for 48 hrs by SRB assay relative to control; conditions: dose 100 nM, read-out: Activity
# SK-MEL-2 = test: Antiproliferative activity against human SK-MEL-2 cells assessed as cell growth at 0.0000001 M incubated for 48 hrs by SRB assay relative to control; conditions: dose 100 nM, read-out: Activity
# UACC-62 = test: Antiproliferative activity against human UACC-62 cells assessed as cell growth at 0.0000001 M incubated for 48 hrs by SRB assay relative to control; conditions: dose 100 nM, read-out: Activity
# OVCAR-4 [5] = test: Antiproliferative activity against human OVCAR-4 cells assessed as cell growth at 0.0000001 M incubated for 48 hrs by SRB assay relative to control; conditions: dose 100 nM, read-out: Activity
# T47D = test: Antiproliferative activity against human T47D cells assessed as cell growth at 0.0000001 M incubated for 48 hrs by SRB assay relative to control; conditions: dose 100 nM, read-out: Activity
# HOP-92 = test: Antiproliferative activity against human HOP-92 cells assessed as cell growth at 0.000001 M incubated for 48 hrs by SRB assay relative to control; conditions: read-out: Activity
# How it was run: (§2)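 NCI-60 five-dose screen (10^-4 to 10^-8 M). Cells grown in RPMI 1640 with 5% FBS and 2 mM L-glutamine, plated at 5,000-40,000 cells/well and preincubated 24 h. Drug given from DMSO stock, then 48 h at 37 °C, 5% CO2. For adherent lines, cells fixed with cold TCA, SRB-stained and read at 515 nm. Percent growth taken against time-zero and untreated control.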
# HCC 2998 = test: Antiproliferative activity against human HCC 2998 cells assessed as cell growth at 0.000001 M incubated for 48 hrs by SRB assay relative to control; conditions: read-out: Activity; how it was run: as §2
# HT-29 [6] = test: Antiproliferative activity against human HT-29 cells assessed as cell growth at 0.000001 M incubated for 48 hrs by SRB assay relative to control; conditions: read-out: Activity; how it was run: as §2
# SNB-75 [7] = test: Antiproliferative activity against human SNB-75 cells assessed as cell growth at 0.000001 M incubated for 48 hrs by SRB assay relative to control; conditions: read-out: Activity
# LOX IMVI [8] = test: Antiproliferative activity against human LOX IMVI cells assessed as cell growth at 0.000001 M incubated for 48 hrs by SRB assay relative to control; conditions: read-out: Activity
# OVCAR-3 = test: Antiproliferative activity against human OVCAR-3 cells assessed as cell growth at 0.000001 M incubated for 48 hrs by SRB assay relative to control; conditions: read-out: Activity
# CAKI-1 = test: Antiproliferative activity against human CAKI-1 cells assessed as cell growth at 0.000001 M incubated for 48 hrs by SRB assay relative to control; conditions: read-out: Activity; how it was run: as §1
# TK-10 = test: Antiproliferative activity against human TK-10 cells assessed as cell growth at 0.000001 M incubated for 48 hrs by SRB assay relative to control; conditions: read-out: Activity
# SF-295 = test: Antiproliferative activity against human SF-295 cells assessed as cell growth at 0.00001 M incubated for 48 hrs by SRB assay relative to control; conditions: read-out: Activity
# SNB-75 [9] = test: Antiproliferative activity against human SNB-75 cells assessed as cell growth at 0.00001 M incubated for 48 hrs by SRB assay relative to control; conditions: read-out: Activity
# MCF7 = test: Antiproliferative activity against human MCF7 cells assessed as cell growth at 0.00001 M incubated for 48 hrs by SRB assay relative to control; conditions: read-out: Activity
# HL-60 = test: Antiproliferative activity against human HL-60 cells assessed as cell growth at 0.0001 M incubated for 48 hrs by SRB assay relative to control; conditions: read-out: Activity; how it was run: as §2
# IGROV-1 = test: Antiproliferative activity against human IGROV-1 cells assessed as cell growth at 0.0001 M incubated for 48 hrs by SRB assay relative to control; conditions: read-out: Activity
# DU-145 [10] = test: Antiproliferative activity against human DU-145 cells assessed as cell growth at 0.0001 M incubated for 48 hrs by SRB assay relative to control; conditions: read-out: Activity; how it was run: as §2
SMILES,growth at 0.01 µM (RXF 393) [%],growth at 0.01 µM (NCI/ADR-RES) [%],growth at 0.01 µM (OVCAR-4 [1]) [%],growth at 0.01 µM (CCRF-CEM) [%],growth at 0.01 µM (COLO 205) [%],growth at 0.01 µM (LOX IMVI [2]) [%],CC50 (HT-29 [3]) [µM],CC50 (NCI-H23) [nM],CC50 (EKVX) [µM],TGI (DU-145 [4]) [nM],TGI (UACC-257) [µM],TGI (NCI-H522) [µM],GI50 (MDA-MB-468) [nM],GI50 (BT-549) [nM],GI50 (A498) [nM],growth at 0.1 µM (KM12) [%],growth at 0.1 µM (Malme-3M) [%],growth at 0.1 µM (SK-MEL-2) [%],growth at 0.1 µM (UACC-62) [%],growth at 0.1 µM (OVCAR-4 [5]) [%],also measured
COc1ccc(-c2cn3ccnc3c(-c3ccc4ncn(C5CCCCC5)c4c3)n2)cc1,102,100,96,106,96,95,> 100,> 100000,> 100,> 100000,> 100,6.15,863,410,742,99,95,92,90,96,growth at 0.1 µM (T47D): 86%; growth at 1 µM (HOP-92): 54%; growth at 1 µM (HCC 2998): 86%; growth at 1 µM (HT-29 [6]): 20%; growth at 1 µM (SNB-75 [7]): 45%; growth at 1 µM (LOX IMVI [8]): 44%; growth at 1 µM (OVCAR-3): 19%; growth at 1 µM (CAKI-1): 44%; growth at 1 µM (TK-10): 84%; growth at 10 µM (SF-295): -29%; growth at 10 µM (SNB-75 [9]): 3%; growth at 10 µM (MCF7): 16%; growth at 100 µM (HL-60): -7%; growth at 100 µM (IGROV-1): 24%; growth at 100 µM (DU-145 [10]): 17%
c1ccc(Cn2cnc3ccc(-c4nc(-c5ccc6c(c5)ncn6C5CCCCC5)cn5ccnc45)cc32)cc1,101,100,94,100,95,98,> 100,1330,> 100,2100,4.31,5.09,1920,1200,1860,98,92,90,90,98,growth at 0.1 µM (T47D): 95%; growth at 1 µM (HOP-92): 65%; growth at 1 µM (HCC 2998): 105%; growth at 1 µM (HT-29 [6]): 88%; growth at 1 µM (SNB-75 [7]): 60%; growth at 1 µM (LOX IMVI [8]): 88%; growth at 1 µM (OVCAR-3): 94%; growth at 1 µM (CAKI-1): 71%; growth at 1 µM (TK-10): 97%; growth at 10 µM (SF-295): -82%; growth at 10 µM (SNB-75 [9]): -70%; growth at 10 µM (MCF7): 2%; growth at 100 µM (HL-60): -18%; growth at 100 µM (IGROV-1): 18%; growth at 100 µM (DU-145 [10]): -8%
